Screening results deposited in PubChem by Broad Institute.
Hits are enriched below; roughly 2.2% of the tested compounds scored in any of these assays.
dFosB activator = activators of delta FosB homodimer, primary screen, biochemical, fluorescence polarization, TAMRA-CDK5 oligo, single point; Protein FosB (Mus musculus), P13346; purified delta FosB; percent of positive-control signal above neutral wells; activation, % at 25 µM; 340,000 tested, 0.99% active; AID 493131, 2011;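 active means mean activation above about 17%, with every replicate also reaching it, limit read from the data, passing the limit was not always enough; inconclusive means only one of the two conditions met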
CDK5 inh = inhibitors of human CDK5/p35 kinase, primary screen, biochemical, single concentration. inhibition, % at 10 µM. Cyclin-dependent kinase 5 (Homo sapiens) + Cyclin-dependent kinase 5 activator 1 (Homo …. AID 488839, 2010. Recombinant CDK5/p35, ADP-Glo luminescence, 60 min. 330,000 tested, 0.01% active;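 active means highest replicate inhibition of at least 50% and at least 75% of replicates reaching 50%; inconclusive means only one of the two criteria met; inactive means both criteria failed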;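 further: plate controls were DMSO neutral control for no effect and GW8510 at 10 µM for full effect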
Target sequence (Q00535 whole entry, looked up): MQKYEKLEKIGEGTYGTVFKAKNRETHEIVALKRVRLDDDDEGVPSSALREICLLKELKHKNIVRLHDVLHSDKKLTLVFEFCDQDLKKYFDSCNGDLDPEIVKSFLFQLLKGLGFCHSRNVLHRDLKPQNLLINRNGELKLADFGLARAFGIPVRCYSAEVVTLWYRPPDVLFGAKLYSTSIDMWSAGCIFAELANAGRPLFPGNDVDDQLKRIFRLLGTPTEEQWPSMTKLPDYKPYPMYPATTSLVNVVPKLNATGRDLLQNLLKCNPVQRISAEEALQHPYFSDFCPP
Target sequence (Q15078 whole entry, looked up): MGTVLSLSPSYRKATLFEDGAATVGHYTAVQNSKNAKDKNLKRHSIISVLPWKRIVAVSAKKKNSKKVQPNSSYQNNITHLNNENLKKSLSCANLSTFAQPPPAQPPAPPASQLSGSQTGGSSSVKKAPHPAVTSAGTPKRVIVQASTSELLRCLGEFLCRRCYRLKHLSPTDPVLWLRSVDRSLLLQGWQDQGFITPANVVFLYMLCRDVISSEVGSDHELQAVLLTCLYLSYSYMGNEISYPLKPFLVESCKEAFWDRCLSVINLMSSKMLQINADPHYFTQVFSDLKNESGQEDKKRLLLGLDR
CAL PDZ FP-1 = CAL PDZ peptide-binding inhibitors, primary screen, biochemical, fluorescence polarization, Cer-tagged CAL PDZ, HTS; 330,000 tested, 0.02% active; inhibition, % at 20 µM; purified CAL PDZ, TMR-peptide fluorescence polarization, 1 h; Golgi-associated PDZ and coiled-coil motif-containing protein (Homo sapiens), Q9HD26;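 active means highest replicate inhibition of at least 40%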;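 further: plate controls were DMSO neutral control wells for no effect and unlabeled competitor peptide control wells for full effect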
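material = purified tagged CAL PDZ domain construct (CerCALP) | compound dosing = 20 µM, one dose | times = 1 h at RT | measured by = fluorescence polarization from S- and P-plane intensities, G-factor corrected | read-out = inhibition from polarization loss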
Dyrk1A ADPGlo = rat Dyrk1A kinase inhibitors, primary screen, biochemical, single point, plate reader. 310,000 tested, 0.43% active. inhibition, % at 12.5 µM. Dual specificity tyrosine-phosphorylation-regulated kinase 1A (Rattus norvegicus), Q63470. ADP-Glo luminescence, NFATc1 peptide; in the data active means inhibition above about 50%;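 further: plate controls were vehicle with enzyme for no effect and no enzyme for full effect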
CAL PDZ FP-2 = untagged CAL PDZ binding inhibitors, primary screen, biochemical, fluorescence polarization, HTS; Golgi-associated PDZ and coiled-coil motif-containing protein (Homo sapiens), Q9HD26; inhibition, % at 24.9 µM; purified CAL PDZ, TMR-peptide fluorescence polarization, 1 h; 300,000 tested, 0.92% active;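 active means mean inhibition of at least 30% with at least half of replicates also reaching 30%; inconclusive means no clear call, values can overlap the other calls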;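 further: 0% = DMSO neutral control and 100% = excess unlabeled competitor peptide PRC23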
Rtt109 HAT inh = inhibitors of C. albicans Rtt109/Vps75 HAT, primary screen, biochemical, ThioGlo CoA-SH fluorescence, plate reader. purified Rtt109/Vps75, 4 h. Histone acetyltransferase RTT109 (Candida albicans (strain SC5314 / ATCC MYA-2876)), …. 330,000 tested, 0.16% active. inhibition, % at 34.9 µM;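 active means inhibition of at least 50% in every replicate; inconclusive means best replicate reaches 50% inhibition but some replicates fall short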
Active calls of the source: *; ? = inconclusive; nt = no result shown; + = active, no number.

SMILES	dFosB activator	CDK5 inh	CAL PDZ FP-1	Dyrk1A ADPGlo	CAL PDZ FP-2	Rtt109 HAT inh
C=Cc1ccc2c(c1)N(C)C(=C)S2	-1	2	1	3	-2	3
Cc1ccc(NC(=O)C(C)SCc2nc3sc(C)c(C)c3c(=O)[nH]2)nc1 (stereo not given)	-2	-3	0	0	-2	0
C[C@H](CO)N1C[C@H](C)[C@@H](CN(C)C)Oc2c(NS(=O)(=O)c3ccccc3)cccc2C1=O	2	1	0	1	0	-12
COc1ccc(-n2c(=O)c3ccccc3c3ccccc3c2=O)c(OC)c1	1	1	0	-7	-1	-19
CCOC(=O)c1c(C)[nH]c(C)c1S(=O)(=O)N(C)CC(=O)Nc1cccc(F)c1	3	0	-1	-5	34*	-2
COCC(C)N1CCC(Oc2cccc(C(=O)NCCc3ccccc3)c2)CC1 (stereo not given)	-9	-1	0	-3	49*	-5
O=C(N=c1ccn(-c2nc3ccccc3nc2NS(=O)(=O)c2ccccc2)cc1)c1ccccc1Cl	-8	1	-4	-1	-5	18
COc1ccccc1N(CCC#N)C(=O)COC(=O)CCC(=O)c1ccc(F)cc1	-9	0	-2	3	nt	4
COc1ccc(C2c3ccc(O)cc3Oc3ncn(Cc4ccco4)c(=N)c32)cc1OC (stereo not given)	2	-3	-1	-4	-2	0
CCC(C)N1CCC2(CC1)N=c1c(c3c4c5c(C)c(O)c3c(O)c1=NC(=O)C(C)=CC=C[C@H](C)[C@H](O)[C@@H](C)[C@@H](O)[C@@H](C)[C@H](OC(C)=O)[C@H](C)[C@@H](OC)C=CO[C@@](C)(O5)C4=O)N2 (stereo not given in full)	-11	1	0	-3	-1	5
CCOc1cccc2sc(N(CCN(C)C)C(=O)c3cc4ccccc4cc3OC)nc12	?	0	-4	4	2	36
O=C(COC(=O)c1cnccn1)c1ccc([N+](=O)[O-])cc1	0	0	0	-3	16	137*
Cc1cccc(C)c1C(=NCCCN(C)C)c1ccccc1	0	-2	-1	0	-3	-11
COc1ccc(Nc2nc(N3CCN(C)CC3)nc3ccccc23)c(OC)c1	5	-2	2	0	53*	nt
COc1ccc(Cl)cc1CNCCCSc1ncccn1	-3	-1	0	-2	-1	-1
O=c1[nH]c2ccccc2cc1CN(CC1CCCO1)S(=O)(=O)c1ccccc1 (stereo not given)	-16	0	0	5	66*	-5
O=C(Nc1ccc(N2CCCC2)cc1)c1ccccc1F	26*	5	-1	1	1	2
CC(C)(C(=O)Nc1nccs1)c1ccccc1	-5	1	16	0	66*	-3
O=C(NC1=C(Nc2ccc(F)cc2)C(=O)c2ccccc2C1=O)c1ccc(Cl)cc1	-4	-2	-2	-2	70*	2
Cc1ccccc1C1c2[nH]c3ccccc3c2C[C@H]2C(=O)N(C3CCN(Cc4ccccc4)CC3)CC(=O)N12 (stereo not given in full)	76*	2	0	-6	-6	-2
O=C(Cc1ccc(-n2c(=O)c3sccc3n(CC(=O)Nc3ccccc3)c2=O)cc1)NCc1ccco1	73*	1	-1	-1	-2	-7
COC(=O)c1cc(NC(=O)c2ccccc2F)cc(C(=O)OC)c1	-17	-2	-1	-1	nt	0
Cc1[nH]n(-c2ccccc2)c(=O)c1C=NC1CCCCC1	-7	1	-2	-8	1	59*
COc1ccc(C(C)NC(=O)c2ccc(Cl)cc2)cc1OC (stereo not given)	-2	nt	1	4	-3	-1
O=C(CCCSc1nnnn1-c1cccc2ccccc12)c1ccc(F)cc1	-6	0	nt	nt	46*	10
SMILES	dFosB activator	CDK5 inh	CAL PDZ FP-1	Dyrk1A ADPGlo	CAL PDZ FP-2	Rtt109 HAT inh
O=C(/C=C/c1ccccc1Cl)N(Cc1ccc(Cl)cc1)C1CCS(=O)(=O)C1 (stereo not given)	-26	-2	-1	1	71*	9
COc1cccc(CN(C)C(=O)CN2C(=O)NC(c3ccccc3)(c3ccccc3)C2=O)c1	-19	2	0	nt	79*	-4
COc1ccc(NC(=O)CSc2nnc(NC(=O)c3ccco3)s2)cc1	-2	2	-2	0	0	-6
COc1ccc(OC(C)C(=O)Nc2cccc(OC)c2)cc1 (stereo not given)	-9	-1	-5	6	-8	-1
O=C1c2ccccc2CN1CCSC(=S)N1CCOCC1	-4	-1	-1	-7	-1	-4
Cc1cc(C)c2nc(N(CCCN(C)C)C(=O)c3ccc4c(c3)OCCO4)sc2c1	31*	0	-3	0	nt	17
Nc1nc(COc2ccccc2C=O)nc(Nc2ccccc2)n1	59*	1	-1	4	-2	3
O=C(O)c1nn(-c2ccccc2)nc1-c1nn(-c2ccccc2)nc1C(=O)O	-7	-2	-1	-5	0	-23
COc1cccc(C(=O)Nc2ccc(NC(=O)c3ccco3)nc2)c1	-8	2	-2	18	nt	0
Cc1c(Cl)cccc1NC(=O)NCc1ccccn1	-9	-1	-1	0	-1	5
COCc1ccc(C(=O)N2CCCC(CNC(=O)c3ccc(F)cc3)C2)o1 (stereo not given)	-1	0	1	-1	3	7
CN(C(=O)c1cccc(NC(=O)Cc2cccc(NC(=O)C3CCN(C(=O)C4CCCCC4)CC3)c2)c1)C1CC1	-2	14	-1	5	-1	23
O=C(Nc1ccc(N2CCCC2)cc1)c1cccc(F)c1	19*	0	-1	2	6	13
S=C(c1cn(CCOc2ccccc2)c2ccccc12)N1CCCC1	7	1	-2	-2	-3	1
COc1ccc(-n2cnc3scc(-c4ccc(OC)c(OC)c4)c3c2=O)cc1	-1	0	-3	-12	5	62*
COc1cccc2cc(-c3ccnc(N)n3)oc12	-18	-2	10	13	77*	1
